Structures are written as SMILES. Some of the results follow. A number with no mark means an inactive call. Calls of active or inactive are those of the source.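 How the source made its calls, unless noted: active means mean activation over triplicate wells above the hit cutoff derived from the earlier primary screen (cut at about 11% in these data); inactive means the rest.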

Assay [1] deals with Oxysterols receptor LXR-beta (Homo sapiens) (UniProt P55055). The assay can be described thus: nonspecific reporter activation via LXR – cell-based, luminescence, HEK293, H. contortus campaign, counter-screen for hcDAF-12 agonist project, confirmation (AID 743027;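 active means mean percent activation of the reporter above a cutoff set as the average over tested compounds plus their standard deviation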). Particulars: HEK293 Gal4-LXR tk-luc reporter, 24 h, at 6.8 µM, active compounds read high, normalized: DMSO 0%, positive control 100%. The procedure, abridged:
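Assay system: Gal4-LXR and tk-luc reporter transfected HEK293 cells; Compound: 6.8 µM single dose; Times: one-day compound treatment at 37 °C; Technique: One-Glo luciferase luminescence; Read-out basis: % activation relative to DMSO and positive-control wells; Benchmarks: DMSO low control, positive-control high control; Repeats: three replicates per compound.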

Assay [2] has as its system Nuclear hormone receptor DAF-12 (Haemonchus contortus). The assay can be described thus: hcDAF-12 luciferase reporter activation, retest – cell-based, luminescence, HEK293, lit1-tk-luc, triplicate, confirmation (AID 743032;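 active means mean activation across triplicate tests above the threshold derived from the earlier primary screen, cut at about 5.5% in these data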;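 further: 0% = DMSO only wells and 100% = 3 µM Δ7-dafachronic acid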). Particulars: HEK293 hcDAF-12 lit1-tk-luc reporter, at 6.8 µM, active compounds read high, % of Δ7-dafachronic acid response. Background: Reporter assays use an easily measured gene product as a stand-in for the process of interest.

Assay [3] relates to DAF-12 nuclear receptor (Heterodera glycines), GAL4-LBD fusion. The assay can be described thus: hgDAF-12 GAL4 fusion reporter activation, retest – cell-based, luminescence, HEK293, GAL4-LBD fusion, confirmation (AID 743050).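 Further: 0% = DMSO low control and 100% = 2 mM sodium butyrate high control.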 Particulars: HEK293 GAL4-hgDAF12 luciferase reporter, agonist mode; at 6.8 µM; active compounds read high; percent of butyrate response.
Assay [4] deals with Oxysterols receptor LXR-beta (Homo sapiens) (UniProt P55055). The experiment in a line: nonspecific reporter activation via LXR – cell-based, luminescence, HEK293, H. glycines campaign, counter-screen for hgDAF-12 agonist project, confirmation (AID 743051;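 active means mean activation of the triplicate above a set limit carried over from the primary screen, none filed active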). Particulars: HEK293 Gal4-LXR luciferase reporter, 24 h; at 6.8 µM; active compounds read high. The procedure, abridged: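 System: HEK293 cells with Gal4-LXR and tk-luc reporter. Compound dosing: single nominal test compound dose of 6.8 µM. Timing: 3 h cell plating, then 24 h compound exposure at 37 °C. Detection: One-Glo luminescence after 15 min. Read-out basis: percent activation relative to median DMSO and positive-control wells. Benchmarks: DMSO low control, 0.68% final.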
Chain of Oxysterols receptor LXR-beta (Homo sapiens) (P55055 whole entry, looked up, the tested form may be a part): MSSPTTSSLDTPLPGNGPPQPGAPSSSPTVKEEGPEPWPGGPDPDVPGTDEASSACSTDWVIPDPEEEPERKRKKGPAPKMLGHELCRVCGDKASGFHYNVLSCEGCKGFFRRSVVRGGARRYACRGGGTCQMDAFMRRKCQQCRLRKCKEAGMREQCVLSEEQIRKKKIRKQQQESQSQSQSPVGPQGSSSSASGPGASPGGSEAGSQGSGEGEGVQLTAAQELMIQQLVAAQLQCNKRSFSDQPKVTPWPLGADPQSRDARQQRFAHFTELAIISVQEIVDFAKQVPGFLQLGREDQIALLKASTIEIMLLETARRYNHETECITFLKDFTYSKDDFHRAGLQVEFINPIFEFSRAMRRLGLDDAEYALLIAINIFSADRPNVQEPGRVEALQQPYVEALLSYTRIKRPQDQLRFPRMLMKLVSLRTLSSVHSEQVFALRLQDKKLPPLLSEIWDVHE

`c1ccc(Cc2c(-c3ccco3)nc3c4ccccc4ccn23)cc1`: the activation was 1.44% in assay [1], 15.8% (active) in assay [2], 16.6% (active) in assay [3] and 0.76% in assay [4].
In the same order, the values of `Nc1ccc(C(=O)Nc2ccccc2N)cc1` are 1.14%, 9.52% (active), 85.4% (active) and 0.48%.
On the same counts, the results for `O=C(Nc1ccn(Cc2ccccc2)n1)c1cccc(F)c1` are 1.66%, 7.02% (active), 15.6% (active) and 0.7%.
In the same order, the values of `Cn1c(=NC(=O)c2ccco2)sc2cccc(F)c21` are 1.46%, 15% (active), 22.9% (active) and 0.76%.
As to `Cc1cccc(NC(=O)/C=C/c2ccc3c(c2)OCO3)n1`, the activation in assay [3] is 18.1% (active); in assay [4], 0.84%.
As for `COc1ccc(/C=C2/CCCc3ccccc3C2=O)cc1`, the activation in assay [3] is 18.7% (active); in assay [4], 0.78%.
For the compound `Cn1c(-c2ccc(C(=O)c3ccccc3)s2)nc2ccccc21`, the activation in assay [3] was 17.6% (active); in assay [4] it was 0.88%.
In the case of `CC(=O)c1cc(C#N)c(SCC(=O)C(C)(C)C)nc1C`, the activation was 14.8% (active) in assay [3] and 0.48% in assay [4].
In the same order, the values of `O=C(c1cnn2ccccc12)N1CCc2ccccc21` are 13.2% (active) and 0.43%.
Consider `Cc1ccccc1Nc1nc(-c2cccnc2)cs1`, for which the activation was 16.4% (active) in assay [3] and 0.7% in assay [4].
In the same order, the values of `c1ccc(CN=C2Nc3ccccc3CS2)nc1` are 12.9% (active) and 0.55%.
For the compound `O=C(NCCOc1ccccc1)c1ccccc1`, the activation in assay [3] was 13.3% (active); in assay [4] it was 0.69%.
Take `Cc1ccn(-c2cccc(-n3ccc(C)n3)n2)n1`: the activation in assay [3] was 15.2% (active); in assay [4], 0.61%.
On the same counts, the results for `Cc1cnc(NC(=O)c2ccccn2)s1` are 15.6% (active) and 0.63%.
For `Cc1ccc(C(=O)Nc2ccc(C)c(S(=O)(=O)N(C)C)c2)s1`, the results for the activation in assay [3] and in assay [4] were 11.2% (active) and 0.45%, respectively.
In the same order, the values of `O=C(NC1CCC1)c1ccc(C#CC2CC2)cn1` are 13.4% (active) and 0.57%.
As for `COc1ccc(CNC(=O)COc2ccccc2C(=O)c2cnn(-c3ccccc3)c2)cc1OC`, the values for the activation in assay [3] and in assay [4] were 10.3% and 0.65%, respectively.
In the case of `O=[N+]([O-])c1ccc2c(c1)Nc1nc3ccccc3nc1N2`, the results for the activation in assay [3] and in assay [4] were 25.8% (active) and 1.35%, respectively.
On the same counts, the results for `O=C(NN=Cc1ccc2c(c1)CCC2)c1ccccc1O` are 10.4% and 0.3%.
For `COC(=O)N/N=C/c1cn(CCCOc2ccc(C)cc2)c2ccccc12`, the activation in assay [3] was 6.55%; in assay [4], 0.17%.
Consider `CC1CCCN(c2ccc(C(=O)NCCc3ccccc3)cn2)C1` (centres undefined), for which the activation in assay [3] is 14.6% (active); in assay [4], 0.64%.
In the case of `COc1cccc(/C=C/C(=O)Nc2ccc3c(c2)OCCO3)c1`, the values for the activation in assay [3] and in assay [4] were 12.4% (active) and 0.69%, respectively.
In the same order, the values of `CC(C)(C)c1csc(NC2=NS(=O)(=O)c3ccccc32)n1` are 15.4% (active) and 0.75%.
`CS(=O)(=O)N1CCc2nc(-c3ccccc3)sc2C1`: the activation was 10.3% in assay [3] and 0.56% in assay [4].
On the same counts, the results for `Cc1ccc(NC(=O)c2ccco2)cc1` are 11.2% (active) and 0.49%.
In the same order, the values of `Cc1ccc(NC(=O)c2sccc2C)cc1[N+](=O)[O-]` are 11% (active) and 0.43%.
In the same order, the values of `O=C(NNC(=O)c1ccc(Cl)cc1Cl)c1cccs1` are 9.02% and 0.37%.
`COc1ccc(C(=O)O/N=C(\N)c2ccccn2)cc1[N+](=O)[O-]`: the activation in assay [3] is 15% (active); in assay [4] it was 0.59%.
Regarding `S=C(c1ccc(-c2ccccc2)o1)N1CCCCC1`, the activation in assay [3] was 16.1% (active); in assay [4], 0.73%.
On the same counts, the results for `CCCNC(=O)c1c(Cl)cnn1-c1ccc(C)cc1` are 9.95% and 0.55%.
For `COC(=O)c1sc(NC(=O)c2ccc(OC)cc2OC)nc1C`, the results for the activation in assay [3] and in assay [4] were 7.02% and 1.05%, respectively.
As for `O=C(NC1CCCC1)c1cc(-c2ccccc2)on1`, the activation in assay [3] is 37.1% (active); in assay [4], 0.75%.
On the same counts, the results for `Cc1cccc(N(CC(=O)Nc2ccc(-c3nc4ccc(C)cc4s3)cc2)S(C)(=O)=O)c1` are 19.8% (active) and 0.65%.
On to `Cc1cccc(NC(=S)NC(=O)c2ccc(Br)o2)c1`, for which the activation in assay [3] was 11.1% (active); in assay [4], 0.48%.
Consider `COc1ccc(NC(=O)Nc2ccc3nsnc3c2)cc1`, for which the activation in assay [3] is 13.8% (active); in assay [4] it was 0.54%.
Regarding `O=C(NCCOc1ccccc1)c1ccccc1F`, the activation is 12.7% (active) in assay [3] and 0.64% in assay [4].
In the same order, the values of `O=C(Nc1ccccc1)c1ccc2c(c1)OCCCO2` are 19.7% (active) and 1.02%.
As for `O=C(NC(=S)NC1CCCCC1)c1ccc(Cl)cc1`, the activation is 11.3% (active) in assay [3] and 0.45% in assay [4].

The values above are taken from PubChem BioAssay.
